Data taken from ChEMBL document CHEMBL4028898, “Structure-Activity Relationships of 6- and 8-Gingerol Analogs as Anti-Biofilm Agents” (J Med Chem, 2017).
The source made the active and inactive calls. The rule behind the calls is not given here.

What was measured:
Pseudomonas aeruginosa [1] = test: Inhibition of static biofilm formation of Pseudomonas aeruginosa PA14 at 10 uM after 24 hrs by crystal violet staining-based assay; assay type: functional
In short: (§1)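 PA14 overnight culture (OD595 1.0) diluted 1:20 in AB medium, pH 7.5, with compound (0–100 µM), in borosilicate bottles, static at 37 °C for 24 hr.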

Pseudomonas aeruginosa [2] = test: Antagonist activity at Pseudomonas aeruginosa LasR expressed in Escherichia coli DH5alpha assessed as inhibition of protein interaction with OdDHL at 1 to 10 uM after 1.5 hrs by beta-galactosidase reporter gene assay
In short: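 E. coli DH5α reporter carrying pJN105L (LasR) and pSC11 (lasI::lacZ); overnight culture with 10 µg/mL gentamicin and 50 µg/mL ampicillin diluted 1:100 in LB, used at OD595 0.3. Incubated with compound, OdDHL and 0.4% arabinose at 37 °C for 1.5 hr. β-galactosidase read by luminescence; RLU ratio = luminescence/OD595 ×100.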

Pseudomonas aeruginosa [3] = test: Agonist activity at Pseudomonas aeruginosa LasR expressed in Escherichia coli DH5alpha at 10 uM after 1.5 hrs by beta-galactosidase reporter gene assay
Pseudomonas aeruginosa [4] = test: Inhibition of static biofilm formation of Pseudomonas aeruginosa PA14 at 100 uM after 24 hrs by crystal violet staining-based assay; assay type: functional; in short: as §1
Pseudomonas aeruginosa [5] = test: Growth inhibition of Pseudomonas aeruginosa PA14 at 100 uM after 24 hrs
In short: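 P. aeruginosa PA14 overnight culture (OD595 1.0), 5% dilution with compound (0–100 µM), grown in 96-well plates at 37 °C for 24 h; growth read as OD595.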

Pseudomonas aeruginosa [6] = test: Inhibition of dynamic biofilm formation of Pseudomonas aeruginosa PA14 assessed as biofilm thickness up to 10 uM after 48 hrs by Ruby/ConA staining-based assay (reference value: 34.5 +/- 1.3 um); assay type: functional
In short: (§2)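 Glass slides seeded 24 h at 37 °C, static, with PA14 (OD595 1.0) in AB medium, then placed in a drip-flow reactor fed with AB medium plus compound (0–10 µM) at 0.3 mL/min, 37 °C, 48 hr. PBS-washed biofilm stained 15 min with FITC-ConA (carbohydrate) and SYPRO Ruby (protein); CLSM at 20×; volume (µm³/µm²) and average thickness quantified by Comstat2.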

Pseudomonas aeruginosa [7] = test: Inhibition of dynamic biofilm formation of Pseudomonas aeruginosa PA14 assessed as biofilm volume up to 10 uM after 48 hrs by Ruby/ConA staining-based assay (reference value: 23.1 +/- 1.8 um'3/um'2); assay type: functional; in short: as §2
Pseudomonas aeruginosa [8] = test: Inhibition of static biofilm formation of Pseudomonas aeruginosa PA14 assessed as level of biofilm formation at 10 uM after 24 hrs by crystal violet staining-based assay relative to control; assay type: functional; design: scale not given: the % may be the effect or the level left; in short: as §1
Pseudomonas aeruginosa [9] = test: Inhibition of dynamic biofilm formation of Pseudomonas aeruginosa PA14 at 10 uM after 48 hrs by Ruby/ConA staining-based confocal laser scanning microscopic method; assay type: functional; in short: as §2
Pseudomonas aeruginosa [10] = test: Reversible binding affinity to Pseudomonas aeruginosa LasR expressed in Escherichia coli DH5alpha at 1 uM after 1.5 hrs in presence of OdDHL by beta-galactosidase reporter gene assay
In short: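 LasR reporter in E. coli DH5α (pJN105L + pSC11) with 0.4% arabinose, 37 °C, 1.5 hr. Compound at 1 µM tested against OdDHL at 0, 0.1, 1, 10 and 100 µM, compared with no-compound control. β-galactosidase luminescence divided by OD595.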

Pseudomonas aeruginosa [11] = test: Inhibition of dynamic biofilm formation of Pseudomonas aeruginosa PA14 assessed as volume of carbohydrates in biofilm up to 10 uM after 48 hrs by Ruby/ConA staining-based assay relative to control; assay type: functional; design: scale not given: the % may be the effect or the level left; in short: as §2
Pseudomonas aeruginosa [12] = test: Inhibition of dynamic biofilm formation of Pseudomonas aeruginosa PA14 assessed as volume of proteins in biofilm up to 10 uM after 48 hrs by Ruby/ConA staining-based assay relative to control; assay type: functional; design: scale not given: the % may be the effect or the level left; in short: as §2

Compound	inhibition (Pseudomonas aeruginosa [2])	inhibition (Pseudomonas aeruginosa [1])	also measured
CCCCCCCC(O)CC(=O)CCc1ccc(F)cc1 (stereo not drawn)	Active	Active	
CCCCCCCCCC(O)CC(=O)CCc1ccc(O)c(OC)c1 (stereo not drawn)	Active		Activity (Pseudomonas aeruginosa [3]): inactive; inhibition (Pseudomonas aeruginosa [4]): Active; growth inhibition (GI) (Pseudomonas aeruginosa [5]): Toxic
CCCCCCC[C@H](O)CC(=O)CCc1ccc(O)c(OC)c1	Active		Activity (Pseudomonas aeruginosa [6]): 17 um; Activity (Pseudomonas aeruginosa [7]): 17 um3/um2; Activity (Pseudomonas aeruginosa [8]): 100%; inhibition (Pseudomonas aeruginosa [9]): Active
CCCCCCCC(O)CC(=O)CCc1cccc(OC)c1 (stereo not drawn)	Active		
CCCCCCCCCC(=O)CCc1ccc(O)c(OC)c1	Active	Active	
CCCCCCCC(=O)CCc1ccc(O)c(OC)c1	Active	Active	
CCCCCCCC(O)CC(=O)CCc1ccc(O)c(OC)c1 (stereo not drawn)	Active		Activity (Pseudomonas aeruginosa [3]): inactive
CCCCCCCC(O)CC(=O)/C=C/c1ccc(O)c(OC)c1 (stereo not drawn)	Active		
CCCCCCCCC(O)CC(=O)CCc1ccc(O)c(OC)c1 (stereo not drawn)	Active		Activity (Pseudomonas aeruginosa [3]): inactive; inhibition (Pseudomonas aeruginosa [4]): Active; growth inhibition (GI) (Pseudomonas aeruginosa [5]): Toxic
CCCCCC(O)CC(=O)CCc1ccc(F)c(OC)c1 (stereo not drawn)	Active	Active	
CCCCCCC(O)CC(=O)CCc1ccc(O)c(OC)c1 (stereo not drawn)	Active		Activity (Pseudomonas aeruginosa [3]): inactive
CCCCCC(O)CC(=O)CCc1ccc(O)cc1 (stereo not drawn)	Active	Active	
CCCCCC(O)CC(=O)CCc1cccc(OC)c1 (stereo not drawn)	Active		
CCCCCCCCCC(=O)/C=C/c1ccc(O)c(OC)c1	Active	Active	
CCCCCCCC(=O)/C=C/c1ccc(O)c(OC)c1	Active	Active	
CCCCCCC[C@@H](O)CC(=O)CCc1ccc(O)c(OC)c1	Active		Activity (Pseudomonas aeruginosa [6]): 13.9 um; Activity (Pseudomonas aeruginosa [7]): 9.7 um3/um2; growth inhibition (GI) (Pseudomonas aeruginosa [5]): Non-Toxic; Activity (Pseudomonas aeruginosa [8]): 72%; inhibition (Pseudomonas aeruginosa [9]): Active
CCCCCC(O)CC(=O)CCc1ccc(O)c(OC)c1 (stereo not drawn)	Active		Activity (Pseudomonas aeruginosa [3]): inactive

Second part, led by results:

inhibition (Pseudomonas aeruginosa [2])	Compound	inhibition (Pseudomonas aeruginosa [1])	also measured
Active	CCCCCCCC(O)CC(=O)CCc1ccc(F)c(OC)c1 (stereo not drawn)	Active	
Active	CCCCC[C@H](O)CC(=O)CCc1ccc(O)c(OC)c1	Active	
Active	CCCCCCCC(O)CC(=O)CCc1ccc(O)cc1 (stereo not drawn)	Active	
Active	CCCCCCCC(O)CC(=O)CCc1ccccc1 (stereo not drawn)		
Active	CCCCCCCC(O)CC(=O)CCc1ccc(OC)c(OC)c1 (stereo not drawn)		
Active	CCCCCC(O)CC(=O)CCc1ccc(F)cc1 (stereo not drawn)	Active	
Active	CCCCCCCC(O)CC(=O)CCc1ccc(O)c(OCC)c1 (stereo not drawn)		
Active	CCCCCCC[C@@H](O)CC(=O)/C=C/c1ccc(O)c(OC)c1	Active	Activity (Pseudomonas aeruginosa [10]): Active; Activity (Pseudomonas aeruginosa [11]): 47 - 74%; Activity (Pseudomonas aeruginosa [6]): 10.3 um; Activity (Pseudomonas aeruginosa [7]): 7.4 um3/um2; growth inhibition (GI) (Pseudomonas aeruginosa [5]): Non-Toxic; inhibition (Pseudomonas aeruginosa [9]): Active; Activity (Pseudomonas aeruginosa [12]): 23 - 56%
Active	CCCCC(O)CC(=O)CCc1ccc(O)c(OC)c1 (stereo not drawn)		Activity (Pseudomonas aeruginosa [3]): inactive
Active	CCCC(O)CC(=O)CCc1ccc(O)c(OC)c1 (stereo not drawn)		Activity (Pseudomonas aeruginosa [3]): inactive
Active	CCCCCC(O)CC(=O)/C=C/c1ccc(O)c(OC)c1 (stereo not drawn)		
Active	CCCCCC(O)CC(=O)CCc1ccccc1 (stereo not drawn)		
